Experimental data from ChEMBL document CHEMBL1125388, “New modified heterocyclic phenylalanine derivatives. Incorporation into potent inhibitors of human renin” (J Med Chem, 1992).
Where “and” joins values, the source holds several entries; their conditions need not be identical. Equal values may be shown once.

Legend:
[1] = target: T1, Renin (Homo sapiens, UniProt P00797); assay: Inhibition of human recombinant renin
T1 sequence (P00797 whole entry): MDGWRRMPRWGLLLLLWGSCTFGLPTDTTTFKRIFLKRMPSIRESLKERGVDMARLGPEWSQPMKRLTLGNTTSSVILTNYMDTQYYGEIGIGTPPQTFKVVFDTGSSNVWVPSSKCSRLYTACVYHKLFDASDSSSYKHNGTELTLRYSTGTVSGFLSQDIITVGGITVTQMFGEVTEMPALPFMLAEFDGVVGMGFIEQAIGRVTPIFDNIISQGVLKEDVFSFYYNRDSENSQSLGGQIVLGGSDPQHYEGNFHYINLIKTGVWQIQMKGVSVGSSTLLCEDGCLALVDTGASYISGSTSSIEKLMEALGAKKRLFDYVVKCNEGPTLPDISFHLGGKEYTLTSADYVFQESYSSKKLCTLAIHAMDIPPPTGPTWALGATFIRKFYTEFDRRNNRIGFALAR
How it was run: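 Recombinant human renin (0.05 GU/mL, set to generate 30-40 ng A1/mL per h) incubated with 20 μM human renin substrate stock, pH 5.7 phosphate buffer with BSA, EDTA and PMSF, 1% DMSO final, 37 °C for 1 h; 4 °C blank tubes. RIA (3 h room temperature, γ counting) against standard curve; IC50 reported.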

[2] = target: T2, Renin (Homo sapiens) (UniProt P00797); assay: Inhibition of human recombinant renin at 1 uM
T2 sequence (whole entry): T1 sequence (P00797 whole entry)

IC50 [1]	inhibition [2]	Compound
207 nM		COC(=O)C(O)[C@H](CC1CCCCC1)NC(=O)C(CC(C)C)NC(=O)[C@H](Cc1ccccc1)N1Cc2ncccc2C1=O (stereo not given in full)
23 nM		COC(=O)C(O)[C@H](CC1CCCCC1)NC(=O)C(CC(C)C)NC(=O)[C@H](Cc1ccccc1)N1Cc2ccccc2C1=O (stereo not given in full)
8.9 nM		CCC[C@H](NC(=O)[C@H](Cc1ccccc1)N1Cc2ccccc2C1=O)C(=O)N[C@@H](CC1CCCCC1)C(O)C(=O)OC(C)C (stereo not given in full)
186 nM		COC(=O)C(O)[C@H](CC1CCCCC1)NC(=O)C(Cc1cnc[nH]1)NC(=O)[C@H](Cc1ccccc1)N1Cc2ccccc2C1=O (stereo not given in full)
	45%	COC(=O)C(O)[C@H](CC1CCCCC1)NC(=O)C(CC(C)C)NC(=O)[C@H](Cc1ccccc1)N1C(=O)c2ccccc2C1=O (stereo not given in full)
8 nM and 24 nM		COC(=O)C(O)[C@H](CC1CCCCC1)NC(=O)C(CC(C)C)NC(=O)[C@H](Cc1ccccc1)NC(=O)OC(C)(C)C (stereo not given in full)
16 nM		CCCC[C@H](NC(=O)[C@H](Cc1ccccc1)N1Cc2ccccc2C1=O)C(=O)N[C@@H](CC1CCCCC1)C(O)C(=O)OC(C)C (stereo not given in full)
100 nM		CC(C)CC(NC(=O)[C@H](Cc1ccccc1)N1Cc2nccn2C1=O)C(=O)N[C@@H](CC1CCCCC1)C(O)C(=O)OC(C)C (stereo not given in full)
	76%	COC(=O)C(O)[C@H](CC1CCCCC1)NC(=O)C(CC(C)C)NC(=O)[C@H](Cc1ccccc1)N1C(=O)OC(C)(C)C1C (stereo not given in full)
391 nM		COC(=O)C(O)[C@H](CC1CCCCC1)NC(=O)C(CC(C)C)NC(=O)[C@H](Cc1ccccc1)N1C(=O)c2cccc3cccc(c23)C1=O (stereo not given in full)
36 nM		CC(C)CC(NC(=O)[C@H](Cc1ccccc1)N1Cc2ccccc2C1=O)C(=O)N[C@@H](CC1CCCCC1)C(O)C(=O)OC(C)C (stereo not given in full)
141 nM		CC(C)CC(NC(=O)[C@H](Cc1ccccc1)N1CC2CCCN2C1=O)C(=O)N[C@@H](CC1CCCCC1)C(O)C(=O)OC(C)C (stereo not given in full)
80 nM		CC(C)CC(NC(=O)[C@H](Cc1ccccc1)N1Cc2cccc3cccc(c23)C1=O)C(=O)N[C@@H](CC1CCCCC1)C(O)C(=O)OC(C)C (stereo not given in full)
157 nM		CC(C)CC(NC(=O)[C@H](Cc1ccccc1)N1CCCC1=O)C(=O)N[C@@H](CC1CCCCC1)C(O)C(=O)OC(C)C (stereo not given in full)
	86.4%	COC(=O)C(O)[C@H](CC1CCCCC1)NC(=O)C(CC(C)C)NC(=O)[C@H](Cc1ccccc1)N1CC(C)(C)OC1=O (stereo not given in full)
